Laboratory results taken from ChEMBL document CHEMBL4689842, “EUbOPEN Chemogenomics Library wave 1” (2021).

System: HEK-293T
Assay: Multiplex assay against HEK293T;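 as to Population Tubulin-Different-Phenotype (%): share of the cells with healthy nuclei that show this phenotype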
Assay type: toxicity, cell-based
Conditions: human
Outline: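 Per cents of healthy-nucleus cells form the tubulin, mitochondrial-mass and membrane-permeability phenotype values. Live cells were stained at seeding with Hoechst33342, BioTracker Green Microtubule Cytoskeleton Dye, MitoTracker Red and Annexin V Alexa Fluor 680. After compound addition they were imaged on a CQ1 microscope at 37°C and 5% CO2, and CellPathfinder machine-learning gating split them into Hoechst high-intensity objects or normal cells, normal cells into healthy, pyknosed or fragmented nuclei, and pyknosed cells into mitotic or apoptotic.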

[1] = 12 h, 1 µM, compound concentration 1 uM, replicate 1
[2] = 12 h, 1 µM, compound concentration 1 uM, replicate 2
[3] = 12 h, 10 µM, compound concentration 10 uM, replicate 1
[4] = 12 h, 10 µM, compound concentration 10 uM, replicate 2
[5] = 24 h, 1 µM, compound concentration 1 uM, replicate 1
[6] = 24 h, 1 µM, compound concentration 1 uM, replicate 2
[7] = 24 h, 10 µM, compound concentration 10 uM, replicate 1
[8] = 24 h, 10 µM, compound concentration 10 uM, replicate 2
[9] = 48 h, 1 µM, compound concentration 1 uM, replicate 1
[10] = 48 h, 1 µM, compound concentration 1 uM, replicate 2
[11] = 48 h, 10 µM, compound concentration 10 uM, replicate 1
[12] = 48 h, 10 µM, compound concentration 10 uM, replicate 2

O=C(c1cc2c(cc1F)OC(c1ccc(F)cc1)(c1ccc(Cl)cc1Cl)O2)N1CCOCC1 (stereo not given)
Population Apoptotic (%) [1]: 45% | Population Fragmented Nuclei (%) [1]: 17% | Population Healthy Nuclei (%) [1]: 37% | Population Hoechst High Intensity Objects (%) [1]: 12% | Population Membrane Permeable-Phenotype (%) [1]: 1% | Population Mitochondria Different-Phenotype (%) [1]: 87% | Population Mitotic Cells (%) [1]: 54% | Population Normal (%) [1]: 87% | Population Pyknosed Nuclei (%) [1]: 44% | Population Tubulin-Different-Phenotype (%) [1]: 54% | Total Cell Count [1]: 214 | Population Apoptotic (%) [2]: 16% | Population Fragmented Nuclei (%) [2]: 5% | Population Healthy Nuclei (%) [2]: 35% | Population Hoechst High Intensity Objects (%) [2]: 5% | Population Membrane Permeable-Phenotype (%) [2]: 3% | Population Mitochondria Different-Phenotype (%) [2]: 24% | Population Mitotic Cells (%) [2]: 84% | Population Normal (%) [2]: 94% | Population Pyknosed Nuclei (%) [2]: 59% | Population Tubulin-Different-Phenotype (%) [2]: 23% | Total Cell Count [2]: 268 | Population Apoptotic (%) [3]: 64% | Population Fragmented Nuclei (%) [3]: 10% | Population Healthy Nuclei (%) [3]: 17% | Population Hoechst High Intensity Objects (%) [3]: 17% | Population Membrane Permeable-Phenotype (%) [3]: 0% | Population Mitochondria Different-Phenotype (%) [3]: 94% | Population Mitotic Cells (%) [3]: 35% | Population Normal (%) [3]: 82% | Population Pyknosed Nuclei (%) [3]: 72% | Population Tubulin-Different-Phenotype (%) [3]: 97% | Total Cell Count [3]: 264 | Population Apoptotic (%) [4]: 54% | Population Fragmented Nuclei (%) [4]: 8% | Population Healthy Nuclei (%) [4]: 8% | Population Hoechst High Intensity Objects (%) [4]: 9% | Population Mitochondria Different-Phenotype (%) [4]: 58% | Population Mitotic Cells (%) [4]: 45% | Population Normal (%) [4]: 90% | Population Pyknosed Nuclei (%) [4]: 82% | Population Tubulin-Different-Phenotype (%) [4]: 83% | Total Cell Count [4]: 153 | Population Apoptotic (%) [5]: 48% | Population Fragmented Nuclei (%) [5]: 15% | Population Healthy Nuclei (%) [5]: 34% | Population Hoechst High Intensity Objects (%) [5]: 15% | Population Membrane Permeable-Phenotype (%) [5]: 0% | Population Mitochondria Different-Phenotype (%) [5]: 79% | Population Mitotic Cells (%) [5]: 51% | Population Normal (%) [5]: 84% | Population Pyknosed Nuclei (%) [5]: 50% | Population Tubulin-Different-Phenotype (%) [5]: 43% | Total Cell Count [5]: 216 | Population Apoptotic (%) [6]: 14% | Population Fragmented Nuclei (%) [6]: 3% | Population Healthy Nuclei (%) [6]: 60% | Population Hoechst High Intensity Objects (%) [6]: 3% | Population Membrane Permeable-Phenotype (%) [6]: 1% | Population Mitochondria Different-Phenotype (%) [6]: 36% | Population Mitotic Cells (%) [6]: 85% | Population Normal (%) [6]: 96% | Population Pyknosed Nuclei (%) [6]: 35% | Population Tubulin-Different-Phenotype (%) [6]: 39% | Total Cell Count [6]: 330 | Population Fragmented Nuclei (%) [7]: 11% | Population Healthy Nuclei (%) [7]: 19% | Population Hoechst High Intensity Objects (%) [7]: 16% | Population Membrane Permeable-Phenotype (%) [7]: 2% | Population Mitochondria Different-Phenotype (%) [7]: 86% | Population Normal (%) [7]: 83% | Population Pyknosed Nuclei (%) [7]: 68% | Population Tubulin-Different-Phenotype (%) [7]: 95% | Total Cell Count [7]: 274 | Population Apoptotic (%) [8]: 53% | Population Fragmented Nuclei (%) [8]: 9% | Population Healthy Nuclei (%) [8]: 13% | Population Hoechst High Intensity Objects (%) [8]: 7% | Population Membrane Permeable-Phenotype (%) [8]: 10% | Population Mitochondria Different-Phenotype (%) [8]: 63% | Population Mitotic Cells (%) [8]: 46% | Population Normal (%) [8]: 92% | Population Pyknosed Nuclei (%) [8]: 77% | Population Tubulin-Different-Phenotype (%) [8]: 89% | Total Cell Count [8]: 154 | Population Apoptotic (%) [9]: 57% | Population Fragmented Nuclei (%) [9]: 16% | Population Healthy Nuclei (%) [9]: 44% | Population Hoechst High Intensity Objects (%) [9]: 18% | Population Membrane Permeable-Phenotype (%) [9]: 0% | Population Mitochondria Different-Phenotype (%) [9]: 48% | Population Mitotic Cells (%) [9]: 42% | Population Normal (%) [9]: 81% | Population Pyknosed Nuclei (%) [9]: 38% | Population Tubulin-Different-Phenotype (%) [9]: 40% | Total Cell Count [9]: 232 | Population Apoptotic (%) [10]: 22% | Population Fragmented Nuclei (%) [10]: 5% | Population Healthy Nuclei (%) [10]: 76% | Population Hoechst High Intensity Objects (%) [10]: 3% | Population Membrane Permeable-Phenotype (%) [10]: 2% | Population Mitochondria Different-Phenotype (%) [10]: 11% | Population Mitotic Cells (%) [10]: 77% | Population Normal (%) [10]: 96% | Population Pyknosed Nuclei (%) [10]: 18% | Population Tubulin-Different-Phenotype (%) [10]: 29% | Total Cell Count [10]: 557 | Population Apoptotic (%) [11]: 53% | Population Fragmented Nuclei (%) [11]: 16% | Population Healthy Nuclei (%) [11]: 26% | Population Hoechst High Intensity Objects (%) [11]: 10% | Population Membrane Permeable-Phenotype (%) [11]: 19% | Population Mitochondria Different-Phenotype (%) [11]: 33% | Population Mitotic Cells (%) [11]: 46% | Population Normal (%) [11]: 89% | Population Pyknosed Nuclei (%) [11]: 57% | Population Tubulin-Different-Phenotype (%) [11]: 87% | Total Cell Count [11]: 264 | Population Apoptotic (%) [12]: 58% | Population Fragmented Nuclei (%) [12]: 8% | Population Healthy Nuclei (%) [12]: 24% | Population Hoechst High Intensity Objects (%) [12]: 8% | Population Membrane Permeable-Phenotype (%) [12]: 25% | Population Mitochondria Different-Phenotype (%) [12]: 61% | Population Mitotic Cells (%) [12]: 41% | Population Normal (%) [12]: 91% | Population Pyknosed Nuclei (%) [12]: 66% | Population Tubulin-Different-Phenotype (%) [12]: 83% | Total Cell Count [12]: 158

Cc1nc(N2CC[C@H](O)C2)ncc1-c1cc(C(F)(F)F)cc2[nH]ncc12
Population Apoptotic (%) [1]: 20% | Population Fragmented Nuclei (%) [1]: 9% | Population Healthy Nuclei (%) [1]: 70% | Population Hoechst High Intensity Objects (%) [1]: 7% | Population Membrane Permeable-Phenotype (%) [1]: 3% | Population Mitochondria Different-Phenotype (%) [1]: 7% | Population Mitotic Cells (%) [1]: 79% | Population Normal (%) [1]: 92% | Population Pyknosed Nuclei (%) [1]: 20% | Population Tubulin-Different-Phenotype (%) [1]: 5% | Total Cell Count [1]: 628 | Population Apoptotic (%) [2]: 8% | Population Fragmented Nuclei (%) [2]: 7% | Population Healthy Nuclei (%) [2]: 87% | Population Hoechst High Intensity Objects (%) [2]: 2% | Population Membrane Permeable-Phenotype (%) [2]: 1% | Population Mitochondria Different-Phenotype (%) [2]: 10% | Population Mitotic Cells (%) [2]: 91% | Population Normal (%) [2]: 97% | Population Pyknosed Nuclei (%) [2]: 4% | Population Tubulin-Different-Phenotype (%) [2]: 9% | Total Cell Count [2]: 1293 | Population Apoptotic (%) [3]: 24% | Population Fragmented Nuclei (%) [3]: 11% | Population Healthy Nuclei (%) [3]: 70% | Population Hoechst High Intensity Objects (%) [3]: 9% | Population Membrane Permeable-Phenotype (%) [3]: 4% | Population Mitochondria Different-Phenotype (%) [3]: 4% | Population Mitotic Cells (%) [3]: 75% | Population Normal (%) [3]: 90% | Population Pyknosed Nuclei (%) [3]: 18% | Population Tubulin-Different-Phenotype (%) [3]: 3% | Total Cell Count [3]: 699 | Population Apoptotic (%) [4]: 5% | Population Fragmented Nuclei (%) [4]: 7% | Population Healthy Nuclei (%) [4]: 88% | Population Hoechst High Intensity Objects (%) [4]: 1% | Population Membrane Permeable-Phenotype (%) [4]: 1% | Population Mitochondria Different-Phenotype (%) [4]: 8% | Population Mitotic Cells (%) [4]: 94% | Population Normal (%) [4]: 98% | Population Pyknosed Nuclei (%) [4]: 4% | Population Tubulin-Different-Phenotype (%) [4]: 4% | Total Cell Count [4]: 1684 | Population Apoptotic (%) [5]: 22% | Population Fragmented Nuclei (%) [5]: 7% | Population Healthy Nuclei (%) [5]: 79% | Population Hoechst High Intensity Objects (%) [5]: 5% | Population Membrane Permeable-Phenotype (%) [5]: 5% | Population Mitochondria Different-Phenotype (%) [5]: 4% | Population Mitotic Cells (%) [5]: 77% | Population Normal (%) [5]: 94% | Population Pyknosed Nuclei (%) [5]: 12% | Population Tubulin-Different-Phenotype (%) [5]: 11% | Total Cell Count [5]: 702 | Population Apoptotic (%) [6]: 3% | Population Fragmented Nuclei (%) [6]: 17% | Population Hoechst High Intensity Objects (%) [6]: 2% | Population Membrane Permeable-Phenotype (%) [6]: 4% | Population Mitochondria Different-Phenotype (%) [6]: 3% | Population Mitotic Cells (%) [6]: 96% | Population Normal (%) [6]: 97% | Population Pyknosed Nuclei (%) [6]: 2% | Population Tubulin-Different-Phenotype (%) [6]: 14% | Total Cell Count [6]: 1975 | Population Apoptotic (%) [7]: 28% | Population Fragmented Nuclei (%) [7]: 10% | Population Healthy Nuclei (%) [7]: 80% | Population Hoechst High Intensity Objects (%) [7]: 5% | Population Membrane Permeable-Phenotype (%) [7]: 12% | Population Mitochondria Different-Phenotype (%) [7]: 1% | Population Mitotic Cells (%) [7]: 71% | Population Normal (%) [7]: 94% | Population Pyknosed Nuclei (%) [7]: 9% | Population Tubulin-Different-Phenotype (%) [7]: 6% | Total Cell Count [7]: 840 | Population Apoptotic (%) [8]: 6% | Population Fragmented Nuclei (%) [8]: 21% | Population Healthy Nuclei (%) [8]: 75% | Population Hoechst High Intensity Objects (%) [8]: 2% | Population Membrane Permeable-Phenotype (%) [8]: 5% | Population Mitotic Cells (%) [8]: 93% | Population Normal (%) [8]: 97% | Population Pyknosed Nuclei (%) [8]: 2% | Population Tubulin-Different-Phenotype (%) [8]: 5% | Total Cell Count [8]: 2845
